Measured values as given in ChEMBL document CHEMBL5653631, “A Potent and Selective ULK1 Inhibitor Suppresses Autophagy and Sensitizes Cancer Cells to Nutrient Stress” (iScience, 2018).

How the values were obtained:
[1] = target: Mitogen-activated protein kinase kinase kinase 9 (Homo sapiens) (UniProt P80192); experiment: Inhibition of human recombinant MLK1 at 40 nM in presence of ATP by radiometric assay relative to control
[2] = target: T1, NUAK family SNF1-like kinase 2 (Homo sapiens) (UniProt Q9H093); experiment: Inhibition of human recombinant NuaK2 at 40 nM in presence of ATP by radiometric assay relative to control
T1 sequence (whole entry): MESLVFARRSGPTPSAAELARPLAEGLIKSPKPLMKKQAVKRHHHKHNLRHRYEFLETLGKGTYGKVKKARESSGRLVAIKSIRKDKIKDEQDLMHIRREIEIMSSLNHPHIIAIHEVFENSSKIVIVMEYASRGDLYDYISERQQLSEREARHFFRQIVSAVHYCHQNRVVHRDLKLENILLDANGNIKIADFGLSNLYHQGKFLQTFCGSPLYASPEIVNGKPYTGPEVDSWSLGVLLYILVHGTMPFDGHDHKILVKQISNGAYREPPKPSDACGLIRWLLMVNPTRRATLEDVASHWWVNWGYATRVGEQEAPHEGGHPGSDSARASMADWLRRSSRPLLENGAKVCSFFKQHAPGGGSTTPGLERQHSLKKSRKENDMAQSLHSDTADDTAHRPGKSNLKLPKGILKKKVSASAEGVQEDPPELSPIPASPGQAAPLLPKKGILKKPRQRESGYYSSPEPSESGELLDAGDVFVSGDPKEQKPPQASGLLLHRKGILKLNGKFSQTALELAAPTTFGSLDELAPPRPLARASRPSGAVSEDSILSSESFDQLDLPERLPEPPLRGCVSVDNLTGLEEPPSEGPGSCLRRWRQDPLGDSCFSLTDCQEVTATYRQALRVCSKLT

[3] = target: Serine/threonine-protein kinase WNK1 (Homo sapiens) (UniProt Q9H4A3); experiment: Inhibition of human recombinant Wnk1 at 40 nM in presence of ATP by radiometric assay relative to control
[4] = target: Serine/threonine-protein kinase PLK1 (Homo sapiens) (UniProt P53350); experiment: Inhibition of human recombinant PLK1 at 15 nM in presence of ATP by radiometric assay relative to control
[5] = target: Tau-tubulin kinase 2 (Homo sapiens) (UniProt Q6IQ55); experiment: Inhibition of human recombinant TTBK2 at 15 nM in presence of ATP by radiometric assay relative to control
[6] = target: Activin receptor type-1-like (Homo sapiens) (UniProt P37023); experiment: Inhibition of human recombinant ALK1 at 500 nM in presence of ATP by radiometric assay relative to control
In short: (§1)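 Panel of 327 recombinant human kinases, each assayed in vitro by radiometric activity assay in duplicate at a single inhibitor concentration per compound, chosen with reference to its ULK1 inhibition. Activity remaining was expressed as percent of vehicle control, and percent inhibition was calculated as 100 minus percent activity remaining.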

[7] = target: T2, Eukaryotic elongation factor 2 kinase (Homo sapiens) (UniProt O00418); experiment: Inhibition of human recombinant eEF2K at 500 nM in presence of ATP by radiometric assay relative to control
T2 sequence (whole entry): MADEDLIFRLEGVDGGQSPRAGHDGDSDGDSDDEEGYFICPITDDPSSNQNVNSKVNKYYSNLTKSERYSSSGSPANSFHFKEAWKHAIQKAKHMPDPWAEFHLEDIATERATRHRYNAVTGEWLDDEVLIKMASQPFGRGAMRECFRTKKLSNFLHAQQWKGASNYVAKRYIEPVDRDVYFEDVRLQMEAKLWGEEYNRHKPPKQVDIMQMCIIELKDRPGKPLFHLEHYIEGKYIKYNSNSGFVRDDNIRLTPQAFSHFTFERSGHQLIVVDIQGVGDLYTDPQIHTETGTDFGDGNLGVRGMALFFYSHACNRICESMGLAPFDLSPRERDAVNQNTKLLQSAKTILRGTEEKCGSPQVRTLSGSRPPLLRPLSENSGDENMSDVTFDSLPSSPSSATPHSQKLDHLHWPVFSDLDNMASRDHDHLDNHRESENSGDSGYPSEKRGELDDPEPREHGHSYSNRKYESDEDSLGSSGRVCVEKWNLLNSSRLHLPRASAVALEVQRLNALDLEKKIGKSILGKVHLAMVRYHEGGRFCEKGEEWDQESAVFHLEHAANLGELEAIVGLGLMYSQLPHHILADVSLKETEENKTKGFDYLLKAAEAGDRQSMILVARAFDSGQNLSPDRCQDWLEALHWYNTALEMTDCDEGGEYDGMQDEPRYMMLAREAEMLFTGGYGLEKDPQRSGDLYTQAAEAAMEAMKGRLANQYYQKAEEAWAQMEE

[8] = target: Serine/threonine-protein kinase Nek7 (Homo sapiens) (UniProt Q8TDX7); experiment: Inhibition of human recombinant NEK7 at 500 nM in presence of ATP by radiometric assay relative to control
[9] = target: 5'-AMP-activated protein kinase catalytic subunit alpha-1 (Homo sapiens) (UniProt Q13131); experiment: Inhibition of human recombinant AMPKa1 at 500 nM related to control ULK1; in short: as §1
[10] = target: MAP kinase-activated protein kinase 2 (Homo sapiens) (UniProt P49137); experiment: Inhibition of human recombinant MAPKAPK2 at 500 nM related to control ULK1
[11] = target: T3, Tribbles homolog 2 (Homo sapiens) (UniProt Q92519); experiment: Inhibition of human recombinant Trb2 at 500 nM related to control ULK1
T3 sequence (whole entry): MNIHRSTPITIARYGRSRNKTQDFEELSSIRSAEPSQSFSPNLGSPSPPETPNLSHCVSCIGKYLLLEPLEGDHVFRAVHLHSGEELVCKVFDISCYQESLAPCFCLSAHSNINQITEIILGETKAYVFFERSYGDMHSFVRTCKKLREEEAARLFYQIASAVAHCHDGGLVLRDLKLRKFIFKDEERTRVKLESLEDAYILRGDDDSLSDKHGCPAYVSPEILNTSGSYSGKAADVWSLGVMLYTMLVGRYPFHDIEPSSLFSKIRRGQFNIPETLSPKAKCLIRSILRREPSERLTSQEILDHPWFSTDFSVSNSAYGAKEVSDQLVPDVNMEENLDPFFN

Sequence of Mitogen-activated protein kinase kinase kinase 9 (Homo sapiens) (P80192 whole entry, looked up): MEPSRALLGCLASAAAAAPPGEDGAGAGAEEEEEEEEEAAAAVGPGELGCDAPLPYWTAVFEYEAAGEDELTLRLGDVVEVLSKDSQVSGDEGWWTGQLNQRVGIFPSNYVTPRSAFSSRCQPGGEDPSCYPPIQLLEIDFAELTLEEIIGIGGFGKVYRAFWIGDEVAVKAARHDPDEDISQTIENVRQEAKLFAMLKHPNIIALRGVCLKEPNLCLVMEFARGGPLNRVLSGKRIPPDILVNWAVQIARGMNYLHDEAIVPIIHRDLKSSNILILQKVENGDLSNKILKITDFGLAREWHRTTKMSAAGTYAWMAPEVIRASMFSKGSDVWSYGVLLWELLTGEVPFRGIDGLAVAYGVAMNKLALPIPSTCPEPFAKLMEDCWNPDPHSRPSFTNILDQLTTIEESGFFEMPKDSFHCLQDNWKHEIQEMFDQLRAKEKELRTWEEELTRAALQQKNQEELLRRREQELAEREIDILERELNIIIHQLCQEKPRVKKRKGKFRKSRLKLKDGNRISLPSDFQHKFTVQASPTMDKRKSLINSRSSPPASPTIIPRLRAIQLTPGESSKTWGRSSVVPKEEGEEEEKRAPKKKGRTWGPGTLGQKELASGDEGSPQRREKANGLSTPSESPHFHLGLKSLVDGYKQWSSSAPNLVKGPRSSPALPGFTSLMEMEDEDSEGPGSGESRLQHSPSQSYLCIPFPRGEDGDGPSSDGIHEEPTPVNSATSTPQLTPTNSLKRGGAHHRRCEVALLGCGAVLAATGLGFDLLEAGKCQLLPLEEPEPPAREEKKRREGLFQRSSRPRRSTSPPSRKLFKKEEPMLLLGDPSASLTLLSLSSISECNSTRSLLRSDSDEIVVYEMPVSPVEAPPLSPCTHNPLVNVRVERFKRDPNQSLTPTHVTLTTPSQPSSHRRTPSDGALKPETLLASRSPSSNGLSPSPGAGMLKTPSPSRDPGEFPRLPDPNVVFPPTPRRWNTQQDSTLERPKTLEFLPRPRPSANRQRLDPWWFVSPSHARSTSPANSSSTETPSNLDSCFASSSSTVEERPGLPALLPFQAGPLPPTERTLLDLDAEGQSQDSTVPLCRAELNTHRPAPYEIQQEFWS
Sequence of MAP kinase-activated protein kinase 2 (Homo sapiens) (P49137 whole entry, looked up): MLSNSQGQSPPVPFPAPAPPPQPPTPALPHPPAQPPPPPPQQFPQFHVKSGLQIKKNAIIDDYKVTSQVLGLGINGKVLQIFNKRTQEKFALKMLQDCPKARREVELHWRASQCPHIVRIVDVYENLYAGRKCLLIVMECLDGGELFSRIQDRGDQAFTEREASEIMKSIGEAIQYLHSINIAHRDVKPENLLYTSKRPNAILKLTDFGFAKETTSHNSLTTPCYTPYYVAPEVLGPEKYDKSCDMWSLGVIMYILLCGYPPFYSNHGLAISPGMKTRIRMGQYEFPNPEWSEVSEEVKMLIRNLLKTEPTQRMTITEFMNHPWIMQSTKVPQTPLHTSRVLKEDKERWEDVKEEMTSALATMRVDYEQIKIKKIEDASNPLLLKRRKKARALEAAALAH
Sequence of Tau-tubulin kinase 2 (Homo sapiens) (Q6IQ55 whole entry): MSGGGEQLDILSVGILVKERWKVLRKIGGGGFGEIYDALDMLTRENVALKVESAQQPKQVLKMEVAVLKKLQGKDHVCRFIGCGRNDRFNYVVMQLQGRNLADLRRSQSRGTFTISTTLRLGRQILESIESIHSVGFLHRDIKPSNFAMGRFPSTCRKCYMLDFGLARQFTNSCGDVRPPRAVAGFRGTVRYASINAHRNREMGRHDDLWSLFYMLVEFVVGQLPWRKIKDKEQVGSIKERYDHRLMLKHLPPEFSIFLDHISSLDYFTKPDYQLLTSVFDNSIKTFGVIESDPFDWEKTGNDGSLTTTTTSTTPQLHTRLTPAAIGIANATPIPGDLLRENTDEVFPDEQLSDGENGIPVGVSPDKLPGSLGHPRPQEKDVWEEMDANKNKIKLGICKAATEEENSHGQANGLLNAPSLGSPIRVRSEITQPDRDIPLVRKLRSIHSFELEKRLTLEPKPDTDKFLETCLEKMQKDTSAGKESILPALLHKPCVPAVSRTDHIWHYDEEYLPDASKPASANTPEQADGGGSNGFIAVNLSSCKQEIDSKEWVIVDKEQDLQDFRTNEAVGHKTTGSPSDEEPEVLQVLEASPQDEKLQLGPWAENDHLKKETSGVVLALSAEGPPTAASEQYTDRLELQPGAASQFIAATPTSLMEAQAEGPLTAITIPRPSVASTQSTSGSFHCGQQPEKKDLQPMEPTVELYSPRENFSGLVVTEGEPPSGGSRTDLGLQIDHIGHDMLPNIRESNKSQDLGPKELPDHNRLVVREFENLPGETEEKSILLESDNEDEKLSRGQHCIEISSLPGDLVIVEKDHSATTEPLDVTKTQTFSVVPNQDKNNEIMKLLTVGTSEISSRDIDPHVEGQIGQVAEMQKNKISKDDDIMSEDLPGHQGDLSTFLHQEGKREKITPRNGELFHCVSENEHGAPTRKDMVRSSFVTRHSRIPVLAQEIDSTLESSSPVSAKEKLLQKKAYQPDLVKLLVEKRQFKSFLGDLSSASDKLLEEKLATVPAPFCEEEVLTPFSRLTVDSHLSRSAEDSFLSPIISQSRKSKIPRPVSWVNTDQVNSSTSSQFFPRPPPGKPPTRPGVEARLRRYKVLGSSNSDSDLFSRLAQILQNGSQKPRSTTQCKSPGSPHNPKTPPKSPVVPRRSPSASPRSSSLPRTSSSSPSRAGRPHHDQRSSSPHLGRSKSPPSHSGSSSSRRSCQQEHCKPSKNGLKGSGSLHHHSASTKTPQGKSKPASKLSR
Sequence of Serine/threonine-protein kinase PLK1 (Homo sapiens) (P53350 whole entry): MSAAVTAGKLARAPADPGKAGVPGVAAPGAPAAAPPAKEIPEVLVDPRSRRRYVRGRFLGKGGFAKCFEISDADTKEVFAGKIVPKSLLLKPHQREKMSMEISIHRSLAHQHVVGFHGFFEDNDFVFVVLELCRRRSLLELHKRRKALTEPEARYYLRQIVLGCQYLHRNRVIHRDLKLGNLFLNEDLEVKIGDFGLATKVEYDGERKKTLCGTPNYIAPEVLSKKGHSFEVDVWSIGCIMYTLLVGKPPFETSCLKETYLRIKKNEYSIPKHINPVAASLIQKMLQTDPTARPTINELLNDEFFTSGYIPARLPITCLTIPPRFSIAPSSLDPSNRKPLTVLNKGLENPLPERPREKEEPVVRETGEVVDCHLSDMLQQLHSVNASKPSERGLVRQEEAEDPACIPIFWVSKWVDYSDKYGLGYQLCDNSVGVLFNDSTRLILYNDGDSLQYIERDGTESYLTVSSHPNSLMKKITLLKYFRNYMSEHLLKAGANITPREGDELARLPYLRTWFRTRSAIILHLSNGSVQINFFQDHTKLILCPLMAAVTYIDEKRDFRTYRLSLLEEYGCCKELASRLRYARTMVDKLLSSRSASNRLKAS
Sequence of Activin receptor type-1-like (Homo sapiens) (P37023 whole entry): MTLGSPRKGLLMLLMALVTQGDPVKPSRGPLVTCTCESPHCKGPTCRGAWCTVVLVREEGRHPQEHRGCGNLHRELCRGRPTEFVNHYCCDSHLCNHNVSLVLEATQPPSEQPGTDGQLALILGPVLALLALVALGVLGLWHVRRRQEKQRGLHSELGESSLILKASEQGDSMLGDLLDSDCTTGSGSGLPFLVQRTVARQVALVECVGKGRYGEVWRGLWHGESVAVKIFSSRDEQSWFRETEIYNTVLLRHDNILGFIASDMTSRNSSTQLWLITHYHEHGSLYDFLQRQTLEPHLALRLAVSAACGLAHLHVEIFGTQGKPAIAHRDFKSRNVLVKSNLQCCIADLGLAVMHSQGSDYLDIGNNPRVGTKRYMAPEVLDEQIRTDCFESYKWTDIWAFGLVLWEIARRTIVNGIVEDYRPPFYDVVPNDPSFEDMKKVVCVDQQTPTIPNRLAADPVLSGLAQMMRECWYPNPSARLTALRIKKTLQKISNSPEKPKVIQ
Sequence of 5'-AMP-activated protein kinase catalytic subunit alpha-1 (Homo sapiens) (Q13131 whole entry, looked up): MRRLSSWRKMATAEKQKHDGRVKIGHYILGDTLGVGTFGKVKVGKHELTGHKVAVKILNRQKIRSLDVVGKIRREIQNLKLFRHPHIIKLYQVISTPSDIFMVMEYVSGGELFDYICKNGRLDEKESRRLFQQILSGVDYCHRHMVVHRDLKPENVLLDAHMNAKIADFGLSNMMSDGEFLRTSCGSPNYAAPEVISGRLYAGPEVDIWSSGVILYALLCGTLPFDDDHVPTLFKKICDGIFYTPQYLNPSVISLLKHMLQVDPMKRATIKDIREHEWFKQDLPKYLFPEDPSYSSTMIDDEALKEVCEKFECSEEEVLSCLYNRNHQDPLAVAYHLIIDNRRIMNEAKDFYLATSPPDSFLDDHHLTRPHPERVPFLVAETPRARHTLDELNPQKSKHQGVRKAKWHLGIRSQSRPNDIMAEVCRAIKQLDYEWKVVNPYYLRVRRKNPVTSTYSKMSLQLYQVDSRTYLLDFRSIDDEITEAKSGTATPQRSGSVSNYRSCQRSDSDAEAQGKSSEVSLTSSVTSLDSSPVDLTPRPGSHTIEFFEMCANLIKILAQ
Sequence of Serine/threonine-protein kinase Nek7 (Homo sapiens) (Q8TDX7 whole entry, looked up): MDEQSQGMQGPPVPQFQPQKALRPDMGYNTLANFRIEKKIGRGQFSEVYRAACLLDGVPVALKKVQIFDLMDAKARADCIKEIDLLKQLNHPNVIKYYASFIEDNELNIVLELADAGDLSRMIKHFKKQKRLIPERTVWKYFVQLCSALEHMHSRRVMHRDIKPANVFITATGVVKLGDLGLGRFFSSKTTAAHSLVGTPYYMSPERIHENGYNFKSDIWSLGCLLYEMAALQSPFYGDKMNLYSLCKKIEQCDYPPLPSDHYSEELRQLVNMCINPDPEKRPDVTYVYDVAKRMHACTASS

Question: With `O=C(N[C@@H](C1CC1)C(F)(F)F)c1cc(-c2cnn3cc(-c4ccc(F)cc4)cnc23)cs1` as the molecule, how does the inhibition [1] read?
Answer: Its inhibition is 7%.

Question: What about the inhibition [2] of the same molecule?
Answer: The inhibition was 3%.

Question: And the inhibition [3]?
Answer: Its inhibition is 12%.

Question: What does the source list for `CC(C)[C@H](NC(=O)c1cc(-c2cnn3cc(-c4ccc(OCCN5CCCCC5)cc4)cnc23)cs1)C(F)(F)F`?
Answer: inhibition [4]: 1%; inhibition [5]: 0%

Question: Which results are given for `CNC(=O)c1ccccc1Oc1nc(Nc2cc(OC)c(OC)c(OC)c2)ncc1Br`?
Answer: inhibition [6]: 0%; inhibition [7]: 14%; inhibition [8]: 0%; fold change (FC) [9]: 0.69; fold change (FC) [10]: 0; fold change (FC) [11]: 0
